Test results reported in ChEMBL document CHEMBL2040780, “Antiarrhythmic properties of phenylpiperazine derivatives of phenytoin with α₁-adrenoceptor affinities” (Bioorg Med Chem, 2012).
Activity calls are given as the source filed them.

Experiments:
Rattus norvegicus [1] = assay: Cardiotoxicity in Wistar rat assessed as effect on P-Q interval at 10 mg/kg, iv after 5 mins; assay type: toxicity, organism-based; parameters: dose 10 mg/kg, route intravenous; conditions: in vivo
How it was run: (§1)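 Male Wistar rats (180–250 g), anaesthetised with thiopental 60 mg/kg ip. Standard lead II ECG recorded at 50 mm/s just before dosing and at 1, 5 and 15 min after. Heart rate and P–Q, Q–T and QRS intervals were read. n=6 per group, mean ± SEM, one-way ANOVA.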

Rattus norvegicus [2] = assay: Antiarrhythmic activity in iv dosed Wistar rat assessed as protection against adrenaline-induced arrhythmia administered 15 mins prior to adrenaline-challenge; assay type: functional; conditions: Heart
How it was run: (§2)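 Szekeres model in male Wistar rats anaesthetised with thiopental (60 mg/kg ip). Test compound given iv in water (2.5–10 mg/kg) 15 min before adrenaline 20 µg/kg iv. Scored for extrasystoles, bigeminy and mortality; activity means no premature beats and inhibited arrhythmia versus controls.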

Rattus norvegicus [3] = assay: Antiarrhythmic activity in Wistar rat assessed as effect on heart beat at 10 mg/kg, iv after 5 mins; assay type: functional; how it was run: as §1
Rattus norvegicus [4] = assay: Hypotensive activity in normotensive Wistar rat assessed as decrease in diastolic blood pressure at 2.5 to 10 mg/kg, iv after 1 min measured up to 60 mins; assay type: organism-based, Artery; parameters: dose 2.5-10 mg/kg, route intravenous; conditions: in vivo
How it was run: (§3)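 Right carotid artery cannulated with heparin-saline-filled tubing for blood pressure recording. After 5 min stabilisation, compound injected iv into the caudal vein (2.5–10 mg/kg, 1 ml/kg). Systolic and diastolic pressure followed for 60 min. n=6 per group, mean ± SEM, one-way ANOVA.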

Rattus norvegicus [5] = assay: Cardiotoxicity in Wistar rat assessed as effect on P-Q interval at 10 mg/kg, iv after 15 mins; assay type: toxicity, organism-based; parameters: dose 10 mg/kg, route intravenous; conditions: in vivo, 0.25 h; how it was run: as §1
Rattus norvegicus [6] = assay: Antiarrhythmic activity in Wistar rat assessed as effect on heart beat at 10 mg/kg, iv after 1 min; assay type: functional; how it was run: as §1
Rattus norvegicus [7] = assay: Hypotensive activity in normotensive Wistar rat assessed as decrease in systolic blood pressure at 2.5 to 10 mg/kg, iv after 1 min measured up to 60 mins; assay type: organism-based, Artery; parameters: dose 2.5-10 mg/kg, route intravenous; conditions: in vivo; how it was run: as §3
Rattus norvegicus [8] = assay: Antiarrhythmic activity in iv dosed barium chloride-induced Wistar rat arrhythmia model assessed as protection against mortality administered 15 mins prior to barium chloride-challenge; assay type: functional; conditions: Heart
How it was run: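 Male Wistar rats (180–250 g), groups of 6. Activity criterion: gradual disappearance of arrhythmia and restoration of sinus rhythm; protection against heart disturbances and death scored.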

Rattus norvegicus [9] = assay: Cardiotoxicity in Wistar rat assessed as effect on Q-T interval at 10 mg/kg, iv after 1 min; assay type: toxicity, organism-based; parameters: dose 10 mg/kg, route intravenous; conditions: in vivo; how it was run: as §1
Rattus norvegicus [10] = assay: Antiarrhythmic activity in Wistar rat assessed as protection against adrenaline-induced bigeminy at 2.5 to 10 mg/kg, iv administered 15 mins prior to adrenaline-challenge; assay type: functional, organism-based; conditions: Heart; how it was run: as §2
Rattus norvegicus [11] = assay: Cardiotoxicity in Wistar rat assessed as effect on QRS interval at 10 mg/kg, iv after 5 mins; assay type: toxicity, organism-based; parameters: dose 10 mg/kg, route intravenous; conditions: in vivo; how it was run: as §1
Rattus norvegicus [12] = assay: Hypotensive activity in normotensive Wistar rat assessed as decrease in diastolic blood pressure at 2.5 to 10 mg/kg, iv at 1 min; assay type: organism-based, Artery; parameters: dose 2.5-10 mg/kg, route intravenous; conditions: in vivo; how it was run: as §3
Rattus norvegicus [13] = assay: Hypotensive activity in normotensive Wistar rat assessed as decrease in systolic blood pressure at 2.5 to 10 mg/kg, iv at 1 min; assay type: organism-based, Artery; parameters: dose 2.5-10 mg/kg, route intravenous; conditions: in vivo; how it was run: as §3
Rattus norvegicus [14] = assay: Cardiotoxicity in Wistar rat assessed as effect on Q-T interval at 10 mg/kg, iv after 15 mins; assay type: toxicity, organism-based; parameters: dose 10 mg/kg, route intravenous; conditions: in vivo, 0.25 h; how it was run: as §1
Rattus norvegicus [15] = assay: Cardiotoxicity in Wistar rat assessed as effect on P-Q interval at 10 mg/kg, iv after 1 min; assay type: toxicity, organism-based; parameters: dose 10 mg/kg, route intravenous; conditions: in vivo; how it was run: as §1
Rattus norvegicus [16] = assay: Antiarrhythmic activity in Wistar rat assessed as effect on heart beat at 10 mg/kg, iv after 15 mins; assay type: functional; how it was run: as §1
Rattus norvegicus [17] = assay: Antiarrhythmic activity in iv dosed Wistar rat assessed as protection against barium chloride-induced extrasystoles administered 15 mins prior to barium chloride-challenge; assay type: functional; conditions: Heart
How it was run: (§4)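 Szekeres model in male Wistar rats. Activity is gradual disappearance of arrhythmia with restored sinus rhythm; protection against disturbances and death scored. Groups of 6 animals.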

Rattus norvegicus [18] = assay: Cardiotoxicity in Wistar rat assessed as effect on QRS interval at 10 mg/kg, iv after 1 min; assay type: toxicity, organism-based; parameters: dose 10 mg/kg, route intravenous; conditions: in vivo; how it was run: as §1
Rattus norvegicus [19] = assay: Antiarrhythmic activity in Wistar rat assessed as protection against adrenaline-induced extrasystoles at 2.5 to 10 mg/kg, iv administered 15 mins prior to adrenaline-challenge; assay type: functional, organism-based; conditions: Heart; how it was run: as §2
Rattus norvegicus [20] = assay: Cardiotoxicity in Wistar rat assessed as effect on Q-T interval at 10 mg/kg, iv after 5 mins; assay type: toxicity, organism-based; parameters: dose 10 mg/kg, route intravenous; conditions: in vivo; how it was run: as §1
Rattus norvegicus [21] = assay: Cardiotoxicity in Wistar rat assessed as effect on QRS interval at 10 mg/kg, iv after 15 mins; assay type: toxicity, organism-based; parameters: dose 10 mg/kg, route intravenous; conditions: in vivo, 0.25 h; how it was run: as §1
Rattus norvegicus [22] = assay: Antiarrhythmic activity in dosed Wistar rat assessed as protection against barium chloride-induced fibrillation administered 15 mins prior to barium chloride-challenge; assay type: functional; conditions: Heart; how it was run: as §4

Structure (SMILES): COC(=O)C(C)N1C(=O)N(CC(O)CN2CCN(c3ccccc3OC)CC2)C(c2ccccc2)(c2ccccc2)C1=O.Cl (racemic)
- Activity (Rattus norvegicus [1]): 55 ms
- ED50 (Rattus norvegicus [2]): 0.36 mg/kg
- Activity (Rattus norvegicus [3]): 363 min⁻¹
- Activity (Rattus norvegicus [4]): Non-toxic
- Activity (Rattus norvegicus [5]): 57 ms
- Activity (Rattus norvegicus [6]): 350 min⁻¹
- Activity (Rattus norvegicus [7]): Non-toxic
- Activity (Rattus norvegicus [8]): inactive
- Activity (Rattus norvegicus [9]): 82 ms
- Activity (Rattus norvegicus [10]): Active
- Activity (Rattus norvegicus [11]): 15 ms
- Activity (Rattus norvegicus [12]): Toxic
- Activity (Rattus norvegicus [13]): Toxic
- Activity (Rattus norvegicus [14]): 82 ms
- Activity (Rattus norvegicus [15]): 57 ms
- Activity (Rattus norvegicus [16]): 362 min⁻¹
- Activity (Rattus norvegicus [17]): inactive
- Activity (Rattus norvegicus [18]): 16 ms
- Activity (Rattus norvegicus [19]): Active
- Activity (Rattus norvegicus [20]): 81 ms
- Activity (Rattus norvegicus [21]): 16 ms
- Activity (Rattus norvegicus [22]): inactive
